Measured values from ChEMBL document CHEMBL1268950, “Fluorescent-tagged sp2-iminosugars with potent β-glucosidase inhibitory activity” (Bioorg Med Chem, 2010).
Calls of active or inactive are those of the source. The rule behind the calls is not given here.

Legend:
[1] = Inhibition of Penicillium decumbens naringinase after 10 to 30 mins
Alpha-glucosidase MAL12 [2] = biological target: T1, Alpha-glucosidase MAL12 (Saccharomyces cerevisiae S288c, UniProt P53341); test: Inhibition of yeast alpha-glucosidase at 2 mM after 10 to 30 mins
[3] = Inhibition of almond beta-glucosidase at pH 7.3 after 10 to 30 mins; set-up: species or system Prunus dulcis
Uncharacterized protein [4] = biological target: T2, Uncharacterized protein (Sus scrofa, UniProt I3LIR5); test: Inhibition of pig kidney trehalase after 10 to 30 mins
T2 sequence (I3LIR5 whole entry): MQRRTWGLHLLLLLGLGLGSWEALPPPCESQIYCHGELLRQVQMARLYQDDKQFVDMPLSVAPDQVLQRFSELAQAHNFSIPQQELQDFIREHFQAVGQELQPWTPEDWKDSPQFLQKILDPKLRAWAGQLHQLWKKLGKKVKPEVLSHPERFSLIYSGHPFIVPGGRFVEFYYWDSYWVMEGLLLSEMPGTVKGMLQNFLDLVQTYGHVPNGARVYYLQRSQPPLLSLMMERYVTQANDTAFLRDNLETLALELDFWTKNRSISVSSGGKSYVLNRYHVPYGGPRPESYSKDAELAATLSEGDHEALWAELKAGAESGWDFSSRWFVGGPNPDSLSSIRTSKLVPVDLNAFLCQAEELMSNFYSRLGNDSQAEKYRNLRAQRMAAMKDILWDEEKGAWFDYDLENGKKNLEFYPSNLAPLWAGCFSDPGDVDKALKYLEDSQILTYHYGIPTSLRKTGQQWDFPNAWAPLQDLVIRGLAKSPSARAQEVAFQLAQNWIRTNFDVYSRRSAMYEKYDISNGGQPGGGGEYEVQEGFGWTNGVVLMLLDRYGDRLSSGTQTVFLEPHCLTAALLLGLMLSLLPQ

[5] = Inhibition of Helix pomatia beta-mannosidase at 2 mM after 10 to 30 mins
[6] = Inhibition of jack beans alpha-mannosidase at 2 mM after 10 to 30 mins; set-up: species or system Canavalia ensiformis
[7] = biological target: Alpha-galactosidase (Coffea arabica) (UniProt Q42656); test: Inhibition of green coffee bean alpha-galactosidase at 2 mM after 10 to 30 mins
[8] = Inhibition of Aspergillus niger amyloglucosidase at 2 mM after 10 to 30 mins
[9] = biological target: Oligo-1,6-glucosidase IMA1 (Saccharomyces cerevisiae S288c) (UniProt P53051); test: Inhibition of yeast isomaltase at 2 mM after 10 to 30 mins
Glucosylceramidase = biological target: T3, Glucosylceramidase (Bos taurus, UniProt Q2KHZ8); test: Inhibition of bovine liver beta-glucosidase at 2 mM after 10 to 30 mins
T3 sequence (Q2KHZ8 whole entry): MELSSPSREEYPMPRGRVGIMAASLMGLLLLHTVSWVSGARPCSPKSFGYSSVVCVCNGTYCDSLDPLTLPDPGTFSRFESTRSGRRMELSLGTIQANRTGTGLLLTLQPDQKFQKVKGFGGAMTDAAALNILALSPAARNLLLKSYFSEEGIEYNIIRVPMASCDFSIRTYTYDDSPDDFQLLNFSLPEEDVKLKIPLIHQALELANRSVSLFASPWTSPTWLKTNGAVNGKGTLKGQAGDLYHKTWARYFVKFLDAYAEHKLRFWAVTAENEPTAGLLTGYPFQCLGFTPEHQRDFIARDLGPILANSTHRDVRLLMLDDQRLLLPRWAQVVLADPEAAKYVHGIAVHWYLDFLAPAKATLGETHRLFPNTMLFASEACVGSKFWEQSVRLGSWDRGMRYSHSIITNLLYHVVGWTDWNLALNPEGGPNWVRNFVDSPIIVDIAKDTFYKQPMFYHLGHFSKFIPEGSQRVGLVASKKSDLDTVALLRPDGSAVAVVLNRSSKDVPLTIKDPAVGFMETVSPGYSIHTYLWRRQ

Alpha-glucosidase MAL12 [10] = biological target: T1, Alpha-glucosidase MAL12; test: Inhibition of yeast alpha-glucosidase after 10 to 30 mins
[11] = Inhibition of Helix pomatia beta-mannosidase after 10 to 30 mins
[12] = Binding affinity to almond beta-glucosidase by FRET assay; set-up: species or system Prunus dulcis
How it was run: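 Direct titration: almond β-glucosidase 1.25 µM in 0.05 M potassium phosphate pH 7.3, 37 °C. Inhibitor stock (50 µM, made in the enzyme solution) added portion-wise to ~6 µM. Excitation 280 nm. Tryptophan emission read at 339 nm and dansyl emission at 515 nm at 10–15 ratios. Kd from least-squares fit to a 1:1 model. Reverse titration (enzyme into 1.0 µM inhibitor, 515 nm) gave confirmation.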

Uncharacterized protein [13] = biological target: T2, Uncharacterized protein; test: Inhibition of pig kidney trehalase at 2 mM after 10 to 30 mins
[14] = Inhibition of jack beans alpha-mannosidase after 10 to 30 mins; set-up: species or system Canavalia ensiformis
[15] = Inhibition of Aspergillus niger amyloglucosidase after 10 to 30 mins

Chain of Alpha-galactosidase (Coffea arabica) (Q42656 16-378 limits assumed): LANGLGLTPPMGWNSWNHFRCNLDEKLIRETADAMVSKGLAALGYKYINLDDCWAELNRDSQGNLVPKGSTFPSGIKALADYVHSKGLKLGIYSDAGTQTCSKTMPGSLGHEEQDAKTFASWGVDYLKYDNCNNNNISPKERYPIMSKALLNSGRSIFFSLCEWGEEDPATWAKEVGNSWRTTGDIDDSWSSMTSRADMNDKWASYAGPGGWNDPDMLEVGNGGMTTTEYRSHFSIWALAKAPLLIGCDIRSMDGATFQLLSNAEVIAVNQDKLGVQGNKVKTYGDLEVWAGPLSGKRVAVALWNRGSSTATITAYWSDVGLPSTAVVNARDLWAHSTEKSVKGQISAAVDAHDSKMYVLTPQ
T1 sequence (P53341 whole entry): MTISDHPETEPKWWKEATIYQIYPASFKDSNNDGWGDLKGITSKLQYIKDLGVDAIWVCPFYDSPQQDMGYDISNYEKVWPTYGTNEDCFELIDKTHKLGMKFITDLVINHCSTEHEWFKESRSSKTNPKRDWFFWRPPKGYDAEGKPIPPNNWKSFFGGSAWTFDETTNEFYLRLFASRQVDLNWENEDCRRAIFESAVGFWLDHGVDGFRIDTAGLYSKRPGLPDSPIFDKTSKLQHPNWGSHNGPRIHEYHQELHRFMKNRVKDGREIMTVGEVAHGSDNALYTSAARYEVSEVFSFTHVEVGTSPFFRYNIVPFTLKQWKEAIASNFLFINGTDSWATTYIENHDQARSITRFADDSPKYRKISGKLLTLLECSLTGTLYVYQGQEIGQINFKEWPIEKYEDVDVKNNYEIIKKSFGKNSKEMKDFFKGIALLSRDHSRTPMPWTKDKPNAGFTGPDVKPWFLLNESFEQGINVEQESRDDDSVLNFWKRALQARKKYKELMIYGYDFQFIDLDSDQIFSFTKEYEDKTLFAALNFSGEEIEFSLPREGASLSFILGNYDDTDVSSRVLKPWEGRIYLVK
Chain of Oligo-1,6-glucosidase IMA1 (Saccharomyces cerevisiae S288c) (P53051 whole entry): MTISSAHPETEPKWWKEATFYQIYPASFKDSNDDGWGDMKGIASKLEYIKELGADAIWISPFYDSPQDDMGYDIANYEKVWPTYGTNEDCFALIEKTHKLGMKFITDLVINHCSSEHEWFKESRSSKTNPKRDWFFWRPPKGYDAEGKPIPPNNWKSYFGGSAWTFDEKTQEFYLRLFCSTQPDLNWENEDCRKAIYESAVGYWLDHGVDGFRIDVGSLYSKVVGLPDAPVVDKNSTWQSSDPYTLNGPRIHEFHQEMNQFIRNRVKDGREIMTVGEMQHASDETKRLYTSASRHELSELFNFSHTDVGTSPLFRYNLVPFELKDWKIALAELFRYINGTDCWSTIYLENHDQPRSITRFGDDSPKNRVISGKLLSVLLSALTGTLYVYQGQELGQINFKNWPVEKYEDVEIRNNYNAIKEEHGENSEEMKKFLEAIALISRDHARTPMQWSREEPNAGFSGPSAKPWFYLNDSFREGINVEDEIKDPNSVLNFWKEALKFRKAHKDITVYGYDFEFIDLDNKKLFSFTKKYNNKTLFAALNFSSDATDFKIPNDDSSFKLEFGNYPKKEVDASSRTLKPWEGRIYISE

SMILES	Ki [1] [nM]	Ki (Alpha-glucosidase MAL12 [2])	Ki [3] [nM]	Ki (Uncharacterized protein [4]) [µM]	Ki [5]	Ki [6]	inhibition [7]	Ki [8]	inhibition [9]	Ki (Glucosylceramidase)	Ki (Alpha-glucosidase MAL12 [10]) [µM]	Ki ([11]; read-out: Ki) [µM]	Kd [12] [nM]	Ki (Uncharacterized protein [13])	Ki [14] [µM]	Ki [11]	Ki [15] [µM]
Cl.NCCCC/N=C1\SC[C@@H]2[C@@H](O)[C@H](O)[C@@H](O)[C@@H](O)N12	1800	Not Active	12800	116	Not Active	Not Active	inactive	Not Active	inactive	Not Active	–	–	–	–	–	–	–
CN(C)c1ccc(-c2cnc(-c3ccc(S(=O)(=O)NCCCC/N=C4\SC[C@@H]5[C@@H](O)[C@H](O)[C@@H](O)[C@@H](O)N45)cc3)o2)cc1	1200	–	550	–	–	–	inactive	Not Active	inactive	–	714	522	–	Not Active	235	–	–

These reach a lower Ki [1]. Values come first.

Ki [1] [nM]	Ki (Alpha-glucosidase MAL12 [2])	Ki [3] [nM]	Ki (Uncharacterized protein [4]) [µM]	Ki [5]	Ki [6]	inhibition [7]	Ki [8]	inhibition [9]	Ki (Glucosylceramidase)	Ki (Alpha-glucosidase MAL12 [10]) [µM]	Ki ([11]; read-out: Ki) [µM]	Kd [12] [nM]	Ki (Uncharacterized protein [13])	Ki [14] [µM]	Ki [11]	Ki [15] [µM]	SMILES
210	–	360	293	–	Not Active	inactive	Not Active	inactive	–	246	387	200	–	–	–	–	CN(C)c1cccc2c(S(=O)(=O)NCCCC/N=C3\SC[C@@H]4[C@@H](O)[C@H](O)[C@@H](O)[C@@H](O)N34)cccc12
230	Not Active	760	13.4	–	Not Active	inactive	–	inactive	–	–	–	–	–	–	Not Active	–	CCCCCCCC/N=C1\SC[C@@H]2[C@@H](O)[C@H](O)[C@@H](O)[C@@H](O)N12
72	–	450	28.2	–	–	inactive	–	inactive	–	313	11	–	–	199	–	167	CCN(CC)c1ccc2cc(C(=O)NCCCC/N=C3\SC[C@@H]4[C@@H](O)[C@H](O)[C@@H](O)[C@@H](O)N34)c(=O)oc2c1
